High-throughput results: PubChem BioAssay, several laboratories
Compounds with a hit are over-represented: about 1.9% of the library has one in this group of screens.
Rev-erbA mod = modulators of Rev-erb alpha DNA binding, primary screen, biochemical, FITC-DNA, fluorescence polarization, uHTS. Nuclear receptor subfamily 1 group D member 1 (Homo sapiens), P20393. Rev-erbα–FITC-DNA binding, 90 min. activity, % at 10 µM. actives 0.79% (n = 370,000);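 active = activity above about 14%, limit read from the data; passing the limit was not always enough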;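 also: 0% = DMSO wells with 35 nM protein and 100% = DMSO wells with 750 nM protein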
Target sequence (P20393 whole entry, looked up): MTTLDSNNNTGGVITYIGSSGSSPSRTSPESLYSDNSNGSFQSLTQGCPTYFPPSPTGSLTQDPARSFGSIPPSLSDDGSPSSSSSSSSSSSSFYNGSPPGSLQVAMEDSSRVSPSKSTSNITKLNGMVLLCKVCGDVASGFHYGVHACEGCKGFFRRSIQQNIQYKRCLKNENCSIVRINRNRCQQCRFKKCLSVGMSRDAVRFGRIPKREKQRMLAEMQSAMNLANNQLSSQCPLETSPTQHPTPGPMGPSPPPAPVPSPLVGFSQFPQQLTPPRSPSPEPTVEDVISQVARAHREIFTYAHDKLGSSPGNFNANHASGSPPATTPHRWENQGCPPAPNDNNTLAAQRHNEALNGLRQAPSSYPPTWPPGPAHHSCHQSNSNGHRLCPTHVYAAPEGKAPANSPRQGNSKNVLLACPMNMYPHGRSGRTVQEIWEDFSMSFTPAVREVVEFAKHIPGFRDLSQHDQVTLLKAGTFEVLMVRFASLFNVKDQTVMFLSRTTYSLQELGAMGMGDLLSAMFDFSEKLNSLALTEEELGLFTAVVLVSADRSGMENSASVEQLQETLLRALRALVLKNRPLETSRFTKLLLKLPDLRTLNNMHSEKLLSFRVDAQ
MT1-MMP act inh = blockers of MT1-MMP proenzyme processing, primary screen, HT1080 RFP-PRO-GFP cells, GFP/RFP fluorescence; Matrix metalloproteinase-14 (Homo sapiens), P50281; GFP/RFP ratio fluorescence, overnight; percent of plate control window, DMSO zero; GFP/RFP ratio change, % at 20 µM; actives 0.061% (n = 360,000); AID 651647, 2012;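 active = GFP/RFP ratio change of at least 30% with cell ATP level not reduced by more than half and red fluorescence within 50% of control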
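Read-out: GFP/RFP fluorescence ratio; Test system: RFP-PRO-GFP reporter HT1080 cells; Compound dosing: single-point 20 µM compound, 1% DMSO; Times: overnight compound exposure at 37 °C.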
NR2E3 ag-1 = inhibitors of NR2E3-RetCOR corepressor binding, primary screen, NR2E3 agonist project, biochemical, TR-FRET, GST-NR2E3, biotin-RetCOR | AID 2300, 2010 | inhibition of corepressor binding, % at 4.78 µM | 1536-well | actives 0.12% (n = 320,000);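 active = percent inhibition above the cutoff of mean plus 3 SD of all tested compounds, set per screening campaign, cut at about 20% in these data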;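 also: 0% = DMSO wells and 100% = biotin wells as full block of FRET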
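Format: 1536-well format; test system: GST-NR2E3 and biotin-RetCOR proteins; read-out basis: percent inhibition of TR-FRET ratio; timing: 5 h incubation at 4 °C; detection: time-resolved FRET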
PG9 binder = binders of HIV-1 gp120 antibody PG9, primary screen, biochemical, TR-FRET; inhibition, % at 6.7 µM; actives 0.43% (n = 360,000); HIV-1 gp120 / PG9 antibody interaction; TR-FRET gp120-PG9 antibody binding; in the data active = inhibition above about 8.5%
NR2E3 ag-2 = NR2E3 agonists in two-hybrid cells, primary screen, cell-based, luminescence, CHO-S, Gal4-NCOR/VP16-NR2E3; AID 602229, 2012; luciferase; actives 0.35% (n = 360,000); inhibition of corepressor binding, % at 3.98 µM;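 active = inhibition above the mean of all tested compounds plus 3 SD, cut at about 70% in these data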;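 also: 0% = DMSO with NR2E3 transfected cells and 100% = cells lacking NR2E3 construct; higher means lower luciferase signal from less NR2E3 corepressor binding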
SKN-1 block = suppressors of acrylamide-induced Pgst-4::GFP reporter in worms, primary screen, SKN-1 inhibitor project, whole organism, uHTS, GFP/RFP fluorescence ratio, strain VP596 | actives 0.49% (n = 360,000) | inhibition, % at 21.8 µM | C. elegans VP596 Pgst-4::GFP/RFP ratio, 24 h;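 active = interference check ratio from 0.5 to 1.5 plus GFP to RFP signal ratio inhibition reaching or exceeding a fixed threshold, cut at about 30% in these data, passing the limit was not always enough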
NR2E3 ag conf = NR2E3 agonist confirmation in cells, cell-based, luminescence, CHO-S two-hybrid | CHO-S mammalian two-hybrid NR2E3-NCOR, luciferase luminescence | actives 51% (n = 2,300) | inhibition, % at 3.98 µM | shares compounds with NR2E3 ag-2;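 active = average inhibition above a cutoff equal to the mean inhibition of all tested compounds plus one SD, cut at about 70% in these data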;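 also: 0% = DMSO in NR2E3 cells and 100% = DMSO in cells lacking NR2E3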
VP16 counter = GAL4-VP16 reporter modulators, confirmation, counter-screen for NR2E3 agonist project, cell-based, luminescence, CHO-S, high throughput | shares compounds with NR2E3 ag-2 | CHO-S GAL4-VP16 luciferase reporter | inhibition, % at 3.98 µM | actives 29% (n = 2,300) | AID 624379, 2012;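 active = mean inhibition above a cutoff equal to the average over all tested compounds plus one standard deviation, cut at about 70% in these data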;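 also: luciferase from a UAS reporter driven by GAL4-VP16 transactivation; 0% = DMSO with VP16-transfected cells and 100% = DMSO with cells lacking VP16; higher means less reporter light so more repression of VP16 activity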
* hit, by the source's call; . = no result given.

SMILES	Rev-erbA mod	MT1-MMP act inh	NR2E3 ag-1	PG9 binder	NR2E3 ag-2	SKN-1 block	NR2E3 ag conf	VP16 counter
CC(=O)N[C@@H](C=O)[C@@H](O)[C@@H](O)[C@H](O)CO	-2	.	.	.	.	.	.	.
CCOC(=O)c1nn(-c2ccc(C)cc2)c(=O)cc1OCC(=O)Nc1cccc(OC)c1	-10	0	-2	2	-33	30	.	.
COCCN1C(=O)[C@H]2C[C@@]13O[C@H](c1ccc(C(F)(F)F)cc1)N=C3C[C@H](c1ccccc1)[C@H]2C	-1	.	.	0	.	.	.	.
O=C(Cc1cc(=O)[nH][nH]1)N/N=C/c1ccccc1C(F)(F)F	-1	.	.	.	.	.	.	.
COCCOC(=O)c1c(C)oc2ccc(OCc3cc(C(=O)OC)oc3C)cc12	0	0	1	-1	15	12	.	.
CCCC[C@H]1C2CC(OC(=O)Nc3ccc(C#N)cc3)C(C2)[C@H]2CCCCN21 (stereo not given in full)	12	.	.	.	.	.	.	.
O=S(=O)(NCc1ccncc1)c1ccc(F)c(F)c1	0	-5	.	-1	31	-1	.	.
Cc1cc(N2CCN(c3ccccc3)CC2)nc(-n2nc(C)cc2C)n1	2	8	-2	3	82*	-10	-13	12
O=[N+]([O-])c1ccc(N2CCN(C(=S)NCc3ccc(Cl)cc3)CC2)cc1	-1	1	1	0	54	-2	91*	69
CN1CCCCC(NC(=O)C2CCCCC2)C1=O (stereo not given)	-3	.	.	-2	.	.	.	.
Cc1ccc([C@@H]2CC=C(C(=O)O)[C@H](c3ccc(C(C)(C)C)cc3)N2S(=O)(=O)c2ccc(C)cc2)cc1	-8	-5	.	-1	98*	-1	88*	41
CCN(c1ccccc1)S(=O)(=O)c1ccc(C(=O)Nc2nnc(CSC)o2)cc1	-5	-1	1	-3	65	0	93*	32
Cc1nc2c(-c3ccccc3)cnn2c(N)c1-c1ccccc1	-5	2	.	-2	74*	18	55	-6
COc1ccc(S(=O)(=O)Nc2ccc(-n3cnnn3)cc2)cc1Br	-1	8	.	1	0	-1	.	.
O=C(Nc1ccccc1O)C(c1ccccc1)c1ccccc1	-7	-3	2	1	70	19	83*	72*
C[C@H]1CCC/C=C/[C@@H]2C[C@H](O)C[C@H]2[C@H](O)[C@H](S(=O)c2ccc(O)cc2)CC(=O)O1 (stereo not given in full)	0	0	.	0	78*	-12	91*	47
Cc1ccc(OCC(=O)c2cc(C)n(-c3ccccc3)c2C)c([N+](=O)[O-])n1	5	5	-2	1	73*	-4	61	67
O=C(c1ccco1)N1CCN(c2nc3ccsc3c(=O)s2)CC1	1	-3	1	-2	-57	-9	.	.
Cc1ccc(C(=O)C2CCN(C(=O)c3ccc(C)cc3)CC2)cc1	0	6	-2	-1	55	15	32	27
c1coc(CN(Cc2ccco2)c2ncnc3c2oc2ccccc23)c1	.	-4	0	.	68	-1	77*	60
Nc1ncnc2c(C3OC(CO)C(O)C3O)scc12 (stereo not given)	3	-22	.	1	100*	8	97*	96*
Cc1ccc(Nc2c(-c3ccccn3)nc3ccc(C)cn23)cc1	-1	8	-2	-2	56	1	97*	61
O=C(CSc1nnc(Cn2nnc3ccccc32)o1)N(Cc1ccc(Cl)cc1)c1ccccc1	-1	-3	5	-3	81*	3	94*	81*
CC(C)(C)c1ccc(OCCCC(=O)Nc2nnc(C3CC3)s2)cc1	-10	3	.	-1	-41	2	.	.
Brc1ccc2ncnc(NCc3ccccc3)c2c1	-1	-9	2	0	65	23	91*	85*
SMILES	Rev-erbA mod	MT1-MMP act inh	NR2E3 ag-1	PG9 binder	NR2E3 ag-2	SKN-1 block	NR2E3 ag conf	VP16 counter
Cc1cc2nc(-c3cccc(Cl)c3)c(Cc3ccccc3)n2c(C)c1Br	.	3	.	.	60	9	29	-15
CCN1C(=O)C2(C(C(=O)c3ccc(C)o3)=C(O)C(=O)N2CCCN(C)C)c2ccccc21 (stereo not given)	-4	1	0	-2	3	-16	.	.
CCCCc1c(-c2ccccc2OC)ncn1C(C)c1ccc(Cl)cc1 (stereo not given)	2	.	.	0	.	.	.	.
C[C@@H]1C[C@H]2O[C@@H]2/C=C\C=C\C(=O)Cc2cc(O)cc(O)c2C(=O)O1	-3	.	.	.	.	.	.	.
CCOC(=O)N1CCC(NC(=O)C2CCCN(Cc3nc(-c4cccc(C)c4)oc3C)C2)CC1 (stereo not given)	-2	0	1	-1	75*	3	76*	68
Cc1ccc(NC(=O)C(Nc2ccccc2)c2ccccc2)cc1 (stereo not given)	-7	3	-5	-2	-10	11	.	.
FC(F)(F)c1nc(N2CCCC2)ncc1-c1nnnn1-c1ccccc1	-3	-3	-3	0	65	-31	75*	60
Cc1ccc(NS(=O)(=O)c2ccc(NC(=O)C3CC3)cc2)c(C)c1	-5	-7	2	-1	64	-10	31	30
COc1cccc(C(=O)NCC2CCN(C(=O)C(=O)c3cc4ccccc4o3)CC2)c1	-2	.	.	-1	.	.	.	.
Clc1ccccc1C(c1ccccc1)(c1ccccc1)n1ccnc1	.	-13	-28	1	60	9	70	54
CN1C(=O)c2cc(NC(=O)Nc3ccccc3)ccc2OC[C@H]2O[C@@H](CC(=O)NC3Cc4ccccc4C3)CC[C@@H]21	13	.	.	.	.	.	.	.
